Measured values pooled from the literature.
Compare with care: the assays were run in different laboratories.
KCNH2: Voltage-gated inwardly rectifying potassium channel KCNH2 (KCNH2, Homo sapiens, UniProt Q12809)
gag-pol protease: Gag-Pol polyprotein, protease (gag-pol, Human immunodeficiency virus type 1 group M subtype B, UniProt P04585)
F2: Prothrombin (F2, Homo sapiens, UniProt P00734)
tlpQ: tlpQ (Pseudomonas aeruginosa, UniProt Q9I0I4)
CES1: Liver carboxylesterase 1 (CES1, Homo sapiens, UniProt P23141)

O=c1c2cc(Cl)ccc2[nH]c(=S)n1Cc1ccc(-c2nnn[nH]2)nc1  IC50 (KCNH2; ion current, inhibitor, patch clamp; pH 7.4): > 10 µM
COc1ccc(S(=O)(=O)N(CC(C)C)C[C@@H](O)[C@H](Cc2ccccc2)NC(=O)O[C@H]2CCC[C@]23CCO[C@H](c2ccccc2OC)C3)cc1  Ki (gag-pol protease; enzyme activity, inhibitor): 0.00022 µM
N=C(N)NCCC[C@H](NC(=O)[C@H](Cc1ccccc1)NC(=O)[C@H](CCC(N)=O)NC(=O)OCc1ccccc1)C(=O)c1nccs1  Ki (F2; cell-free assay): 0.994 µM
COc1ccc(S(=O)(=O)N(CC(C)C)C[C@@H](O)[C@H](Cc2ccccc2)NC(=O)O[C@@H]2CCC[C@@]23CCO[C@@H](c2ccccc2)C3)cc1  Ki (gag-pol protease; enzyme activity, inhibitor): 0.051 µM
NC[C@H](O)c1ccc(O)c(O)c1  Kd (tlpQ; binding, ITC): > 1000 µM
COc1ccc(S(=O)(=O)N(CC(C)C)C[C@@H](O)[C@H](Cc2ccccc2)NC(=O)O[C@@H]2CCC[C@@]23CCO[C@@H](c2cccc(OC)c2)C3)cc1  Ki (gag-pol protease; enzyme activity, inhibitor): 1.14 µM
COc1c2c(cc3c1-c1c(cc4c(c1OC)OCO4)C[C@H](C)[C@H](C)C3)OCO2  Ki (CES1; enzyme activity, inhibitor): 0.0898 µM
CC(C)=CCC[C@](C)(O)[C@H]1CC[C@]2(C)[C@@H]1[C@H](O)C[C@@H]1[C@@]3(C)CC[C@H](O)C(C)(C)[C@@H]3[C@@H](O[C@@H]3O[C@H](CO)[C@@H](O)[C@H](O)[C@H]3O)C[C@]12C  Kd (Aldo-keto reductase family 1 member B10 (AKR1B10, Homo sapiens, UniProt O60218); binding, BLI): 3.19 µM
C=CCc1ccc(O)c(-c2cc(CC=C)ccc2O)c1  Ki (CES1; enzyme activity, inhibitor): 0.094 µM
NCCc1c[nH]c2ccc(O)cc12  Kd (tlpQ; binding, ITC): > 1000 µM
CS(=O)(=O)N[C@@H](CCC(N)=O)C(=O)N[C@@H](Cc1ccccc1)C(=O)N[C@@H](CCCNC(=N)N)C(=O)c1nccs1  Ki (F2; cell-free assay): > 10 µM
CCOC(=O)c1ccc(OC(=O)CCCCCN=C(N)N)cc1  IC50 (F2; enzyme activity, inhibitor): 0.588 µM
O=c1c2cc(Cl)c(CO)cc2[nH]c(=S)n1Cc1cccnc1  IC50 (KCNH2; ion current, inhibitor, patch clamp; pH 7.4): > 10 µM
COc1ccc(S(=O)(=O)N(CC(C)C)C[C@@H](O)[C@H](Cc2ccccc2)NC(=O)O[C@H]2CCC[C@@]23CCO[C@@H](c2cc(OC)cc(OC)c2)C3)cc1  Ki (gag-pol protease; enzyme activity, inhibitor): 0.0026 µM
